Shown are actives, neighbours in structure and some others; about 1.7% of the full set was active somewhere.
SUMO1 PPI mod: modulators of SUMO1 protein-protein interactions, primary screen, biochemical, uHTS | Small ubiquitin-related modifier 1 (Homo sapiens), P63165 | SUMO1 binding to a labelled peptide, TR-FRET, 1 h | inhibition, % at 20 µM | 0.33% of 360,000 active | AID 602429, 2012; in the data active means inhibition above about 37%
Target sequence (P63165 whole entry, looked up): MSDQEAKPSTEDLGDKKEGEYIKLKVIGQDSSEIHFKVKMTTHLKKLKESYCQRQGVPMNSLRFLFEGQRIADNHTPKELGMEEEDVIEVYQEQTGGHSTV
LMPTP inh: LMPTP phosphatase inhibitors, primary screen, biochemical, fluorescence intensity, uHTS | Low molecular weight phosphotyrosine protein phosphatase (Homo sapiens), P24666 | recombinant LMPTP-A, OMFP fluorogenic substrate | inhibition, % at 20 µM | 0.22% of 360,000 active | AID 651560, 2012;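 active means compounds that cut the enzyme signal by at least half of the control window in the single-dose screen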;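 further: plate controls were DMSO wells with enzyme plus substrate for no effect and substrate without enzyme for full effect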
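Test system: LMPTP-A phosphatase enzyme. Amount: LMPTP-A at 0.625 nM final in the reaction. Reagent: OMFP substrate, 400 µM final. Times: 50 min at room temperature. Signal: endpoint fluorescence intensity from OMFP dephosphorylation. Read-out basis: % inhibition. Benchmarks: no-enzyme and uninhibited controls.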
STEP inh: STEP phosphatase inhibitors, primary screen, biochemical, fluorescence intensity, uHTS | Tyrosine-protein phosphatase non-receptor type 5 (Homo sapiens), P54829 | recombinant STEP, OMFP fluorogenic substrate | inhibition, % at 20 µM | 0.25% of 360,000 active | AID 588621, 2011;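 active means inhibition at 20 µM, scaled per plate between control wells, above about 37%, limit read from the data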;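 further: 0% = DMSO with enzyme and substrate and 100% = substrate only without enzyme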
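System: STEP (striatal-enriched tyrosine phosphatase) enzyme, cell-free; medium: Bis-Tris pH 6.0 buffer with DTT, detergent; dosing: 20 µM, 1% DMSO; times: reaction 20 min, ambient temperature; detection: fluorescence, 480/540 nm; read-out basis: normalized % inhibition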
DNMT1 inh: human DNMT1 methyltransferase inhibitors, primary screen, biochemical, molecular beacon, fluorescence, HinP1I cleavage, uHTS | inhibition (reported as % activation of signal), % at 10 µM | DNA (cytosine-5)-methyltransferase 1 (Homo sapiens), P26358 | 0.83% of 360,000 active; in the data active means inhibition above about 50%
Scp1 inh: Scp-1 phosphatase inhibitors, primary screen, biochemical, colorimetric, uHTS | AID 493091, 2011 | inhibition, % at 20 µM | 0.88% of 340,000 active | Recombinant Scp1, phosphopeptide, malachite green phosphate absorbance;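 active means inhibition above about 50% at 20 µM, limit read from the data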;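 further: plate controls were DMSO wells with enzyme for no effect and wells lacking enzyme for full effect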
Target sequence (Q9GZU7 76-261 limits assumed): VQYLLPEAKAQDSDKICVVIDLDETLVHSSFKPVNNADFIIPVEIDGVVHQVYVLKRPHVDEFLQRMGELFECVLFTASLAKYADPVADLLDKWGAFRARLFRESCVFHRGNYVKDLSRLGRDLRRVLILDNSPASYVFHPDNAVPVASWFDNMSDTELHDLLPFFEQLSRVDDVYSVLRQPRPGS
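Assay system: SCP-1 catalytic fragment, aa 76-261 | Buffer or medium: Tris acetate buffer pH 5.5 with MgCl2 and Tween-20 | Compound: One concentration, 20 µM, with 1.0% DMSO | Also added: Phospho 17-mer peptide substrate | Signal: Absorbance at 630 nm | Incubation: 45 min enzyme reaction at room temperature | Measure: % inhibition of SCP-1 phosphate liberation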
Active calls of the source: *; x = not tested or not shown; + = active, no number.

SMILES	SUMO1 PPI mod	LMPTP inh	STEP inh	DNMT1 inh	Scp1 inh
COc1ccc(Cn2c(=O)[nH]c3cc(C(=O)N4CCN(c5ccc(C(C)=O)cc5)CC4)ccc3c2=O)cc1	57*	1	0	-2	-4
Cc1cc(C)c(S(=O)(=O)/N=C2/C=C(Sc3ncn[nH]3)C(=O)c3ccccc32)cc1C	92*	14	7	16	4
CCCCCC(=O)Nc1nc(C)c(-c2csc(Nc3cc(Cl)ccc3C)n2)s1	81*	1	0	-18	6
COc1ccc(C(C)=O)cc1CSc1ccc(S(=O)(=O)N2CCCCC2)cn1	-3	3	1	-4	-17
Nc1ncc(Br)cc1S(=O)(=O)Nc1cc(C(F)(F)F)cc(C(F)(F)F)c1	9	5	-3	-15	-8
Cc1ccc(C(=O)O)cc1N1C(=O)c2cccc3c([N+](=O)[O-])ccc(c23)C1=O	15	0	1	60*	10
O=C1/C(=C\c2cc([N+](=O)[O-])ccc2O)SC(=S)N1Cc1ccc(Cl)cc1	19	4	-18	57*	-20
O=C(Nc1nnc(-c2cccs2)o1)C1CC1	-2	-2	-1	4	-6
COc1ccc(-c2csc(N3CCN(c4cc(C)nc5ccccc45)CC3)n2)cc1OC	-13	84*	3	-10	3
COC(=O)c1cc(C)nc2c1C(=O)C(=O)C=C2N1CCOCC1	79*	21	11	97*	6
Cc1noc(C)c1-c1ccc(C(=O)NCc2cccs2)c2occc12	12	0	-2	-1	x
NC(=O)C(CC(=O)O)NC(=O)[C@@H]1CCOc2c(I)cc([N+](=O)[O-])cc2C(=O)N[C@@H](CCC(=O)O)C(=O)N[C@@H](CO)C(=O)N1 (some centres undefined)	x	x	x	x	29
CCCCC(CC)C1OCC(C[N+]2(C)CCOCC2)O1 (centres undefined)	0	-1	0	3	31
Cc1ccc(CNC(=S)NC2CCCCC2)cc1	-8	0	0	2	4
Cc1ccc(S(=O)(=O)Nc2ccc3c(c2)CC(=O)N([C@H](C)CO)C[C@@H](C)[C@H](CN(C)S(=O)(=O)c2ccccc2)O3)cc1	2	0	1	3	-6
O=C(/C=C/c1ccc([N+](=O)[O-])cc1)Oc1ccc(/C=N/NC(=O)c2ccncc2)cc1	47*	47	2	5	-7
Cn1cc(-c2csc(C(O)(c3ccccc3)C(F)(F)F)n2)cn1 (centres undefined)	-2	-1	-5	-1	x
O=c1[nH]c(Nc2ccc(F)cc2)cc2ccccc12	32	9	10	49	-2
COc1cc(C(=O)NC(C)c2cccc3ccccc23)cc(OC)c1OC (centres undefined)	3	-1	1	3	-4
COC(=O)C[C@@H]1CC[C@H](NC(=O)c2ccc3c(c2)OCO3)[C@@H](CO)O1	2	-1	x	x	x
Nc1nc(N)c2c(ccc3c2ccn3Cc2cccc([N+](=O)[O-])c2)n1	10	69*	8	-10	x
CCOC(=O)N=Nc1c2ccccc2c2nc3no[nH]c3nc12	-15	5	2	50*	-5
Cc1cc(C)cc(OC(=O)CCN2C(=O)c3ccccc3C2=O)c1	-10	0	4	-1	6
CCOC(=O)c1c(C)[nH]c(C(=O)N/N=C/c2cc([N+](=O)[O-])ccc2O)c1C	-12	65*	5	0	-7
CN1CCc2cc3c(c4c2[C@H]1[C@H](O)c1ccccc1-4)OCO3	-36	4	0	70*	-6
Nc1ccc2c(c1Cl)C(=O)c1ccc(N)c(Cl)c1C2=O	109*	82*	99*	81*	90*
CCc1ccc(OCCOCC(O)CNC2CCCC2)cc1 (centres undefined)	5	-1	1	0	0
ClCC(CNCc1ccccc1)c1ccccc1 (centres undefined)	4	-2	-1	7	2
O=C(Nc1ccc(N2CCCC2)cc1)c1cc(Cl)ccc1Cl	90*	35	1	53*	-4
COc1ccc(NS(=O)(=O)c2cccc(C(=O)NNC(=O)c3ccc(C)o3)c2)cc1	2	-1	-4	4	-2
